# “Also recorded” adds a separate entry of the source. *1 amine or outer side, *2 acyl side, *3 side chain or, on linkers, in order; H or OH if unused. Where a SMILES comes first, the peptide text is derived from it. Side-chain parts run from the residue outwards. [ ]: non-standard residue; d: D form. The star is where a group is joined. Ethylenediamine = C(CN[*:2])N[*:1]; Hyp = O=C(O)[C@@H]1C[C@@H](O)CN1; Phg = N[C@H](C(=O)O)c1ccccc1; CO = O=C([*:1])[*:2]; Bn = c1ccc(C*)cc1
# Assays:
# [1] = Safety and tolerability of a single subcutaneous dose in healthy volunteers; assay type: in vivo, human
# Procedure, shortened: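 Randomized, double-blind, placebo-controlled ascending single s.c. doses; cohorts had 4–8 active and 2 placebo subjects. Subjects were confined from about 36 h pre-dose until 48-h safety results were available, with follow-up over 7 days. AEs came from self-report, investigator questioning, examination or laboratory tests. Laboratory abnormalities counted as AEs only if symptomatic or treated. SAEs were recorded until 4 weeks after the trial. Laboratory tests were run centrally, with descriptive statistics.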
# [2] = system: human sst1; conditions: cited from earlier work; for IC50: read-out: IC50, binding affinity to sst1, human sst1, mean ± SEM
# [3] = system: human sst4; conditions: read-out: IC50, binding affinity to sst4, mean ± SEM; cited from earlier work
# [4] = system: human sst5; conditions: cited from earlier work; for IC50: read-out: IC50, binding affinity to sst5, human sst5, mean ± SEM
# [5] = Blood glucose levels after a single subcutaneous dose in healthy volunteers; assay type: in vivo, human
# Procedure, shortened: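 Healthy males aged 18–40 received one s.c. dose (1–1200 μg) or placebo between 8 and 9 am, about 1 h after a light standardized meal. Blood glucose was measured by the central standard laboratory panel at these times: pre-breakfast before dosing; before and 60 min after a standard lunch on Day –1 and Day 1; 2 h post-dose; and 23 h post-dose on Day 2.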
# [6] = system: GHRH-stimulated GH secretion; assay: GHRH stimulation test, GH suppression in healthy volunteers; assay type: in vivo, human; conditions: for Emax, maximum GH reduction: value ± standard error
# Procedure, shortened: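 The GHRH stimulation test ran on Day –1 and Day 1. A 1 μg/kg GHRH bolus was given about 3 h after the s.c. dose. Plasma GH was sampled at −60 and 0 min and up to 120 min after GHRH, and measured by chemiluminescence assay (LLOQ 0.06 ng/mL).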
# [7] = system: human sst3; conditions: cited from earlier work; for IC50: read-out: IC50, binding affinity to sst3, human sst3, mean ± SEM
# [8] = Plasma pharmacokinetics after a single subcutaneous dose in healthy volunteers; assay type: in vivo, human
# Procedure, shortened: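 Single s.c. dose in healthy males. Blood was drawn by venipuncture or forearm cannula up to 144 h post-dose and centrifuged to plasma. Drug was quantified by validated radioimmunoassay (LLOQ 0.03 ng/mL); values below the LLOQ were set to zero. Parameters came from non-compartmental analysis, reported as median (range) for tmax and mean ± SD otherwise. Dose proportionality was tested by a log-dose versus log-parameter linear model.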
# [9] = compared with octreotide; cited from earlier work
# [10] = system: human sst2; conditions: cited from earlier work; for IC50: read-out: IC50, binding affinity to sst2, human sst2, mean ± SEM
# [11] = single s.c. dose 1200 μg, n = 6
# [12] = male, human, plasma, sc, 2.5 ug
# [13] = male, human, plasma, sc, 100 ug
# [14] = male, human, plasma, sc, 200 ug
# [15] = male, human, plasma, sc, 300 ug
# [16] = male, human, plasma, sc, 600 ug
# [17] = male, human, plasma, sc, 1200 ug
# [18] = single s.c. dose, across dose levels, healthy male volunteers
compound,measurement,setting,value
NCCCC[C@@H]1NC(=O)[C@@H](Cc2c[nH]c3ccccc23)NC(=O)[C@H](c2ccccc2)NC(=O)[C@@H]2C[C@@H](OC(=O)NCCN)CN2C(=O)[C@H](Cc2ccccc2)NC(=O)[C@H](Cc2ccc(OCc3ccccc3)cc2)NC1=O [Pasireotide] (cyclo([Hyp]([CO-Ethylenediamine])[Phg][dW]KY(Bn)F)),AEs considered related to the study drug,"[1]; observed in the 1200 μg dose group only, of a total of 12 AEs in the study",eight
same,increased lipase level,"[1]; one subject, single s.c. dose 10 μg, 48 hours post-dose, normal range 23–300 U/L",523 U/L
same,subjects who experienced at least one AE,[1]; [11],6 subjects
same,subjects who experienced nausea,[1]; [11],five
same,"deaths, serious adverse events, clinically significant changes in laboratory values, vital signs or ECG","[1]; single s.c. dose 1–1200 μg, any dose, healthy male volunteers","no serious adverse events observed at any dose; also recorded: no reports of death, SAEs, or clinically significant changes in laboratory values, vital signs or ECG parameters"
same,tolerability,"[1]; single s.c. dose 1–1200 μg, healthy male volunteers",generally well tolerated
same,maximum tolerable dose,"[1]; single s.c. dose, tested range 1–1200 μg, healthy male volunteers",not established within the tested range
same,higher binding affinity for sst1 compared with octreotide,[2]; ratio versus octreotide,30 fold
same,IC50,[2],9.3 ± 0.1 nM
same,IC50,[3],> 1000 nM
same,higher binding affinity for sst5 than endogenous somatostatin,[4]; ratio versus endogenous somatostatin,2 fold
same,higher binding affinity for sst5 compared with octreotide,[4]; ratio versus octreotide,39 fold
same,IC50,[4],0.16 ± 0.01 nM
same,glucose values,"[5]; all dose groups, twenty-three hours after the injection",normal for all groups
same,blood glucose levels,"[5]; doses between 200 μg and 1200 μg, 2–6 hours after administration, resolved by 23 hours post-dosing",Transient elevations in blood glucose levels
same,glucose levels,"[5]; single s.c. dose 600 μg and 1200 μg, six hours after administration",higher than those of placebo recipients
same,"Emax, maximum GH reduction",[6]; non-linear Emax model for GH AUC ratio versus Cavg,0.99 ± 0.03
same,"Emax, maximum GH reduction",[6]; non-linear Emax model for GH AUC ratio versus dose,1.00 ± 0.00
same,GH suppression,[6]; single pasireotide doses between 200 μg and 1200 μg s.c.,79%–96%
same,decrease in GH AUC2h,[6]; single s.c. dose 30–100 μg,approximately 45%
same,reduction in GH AUC2h,[6]; single s.c. doses between 1 μg and 10 μg,No reduction
same,higher binding affinity for sst3 compared with octreotide,[7]; ratio versus octreotide,5 fold
same,AUC(0-t),[8]; [12],0.11 ± 0.09 ng·h/mL
same,Cmax,[8]; [12],0.06 ± 0.01 ng/mL
same,Tmax,[8]; [12],15 min
same,AUC(0-t),"[8]; male, human, plasma, sc, 10 ug",0.66 ± 0.25 ng·h/mL
same,Cmax,"[8]; male, human, plasma, sc, 10 ug",0.24 ± 0.06 ng/mL
same,Tmax,"[8]; male, human, plasma, sc, 10 ug",15 min
same,Vd/F,"[8]; male, human, plasma, sc, 10 ug",38.1 L
same,AUC(0-t),"[8]; male, human, plasma, sc, 30 ug",2.78 ± 1.02 ng·h/mL
same,Cmax,"[8]; male, human, plasma, sc, 30 ug",0.72 ± 0.17 ng/mL
same,Tmax,"[8]; male, human, plasma, sc, 30 ug",15 min
same,Vd/F,"[8]; male, human, plasma, sc, 30 ug",105 ± 5.7 L
same,half-life,"[8]; male, human, plasma, sc, 30 ug",444 ± 132 min
same,AUC(0-inf),[8]; [13],9.59 ± 2.44 ng·h/mL
same,AUC(0-t),[8]; [13],9.1 ± 2.37 ng·h/mL
same,CL/F,[8]; [13],183 mL/min
same,Cmax,[8]; [13],2.23 ± 0.45 ng/mL
same,Tmax,[8]; [13],30 min
same,Vd/F,[8]; [13],131 ± 41 L
same,AUC(0-inf),[8]; [14],17.5 ± 3.82 ng·h/mL
same,AUC(0-t),[8]; [14],16.8 ± 3.65 ng·h/mL
same,CL/F,[8]; [14],198 mL/min
same,Cmax,[8]; [14],3.73 ± 0.9 ng/mL
same,Tmax,[8]; [14],22.8 min
same,Vd/F,[8]; [14],162 ± 33.9 L
same,AUC(0-inf),[8]; [15],27.1 ± 6.98 ng·h/mL
same,AUC(0-t),[8]; [15],26 ± 6.87 ng·h/mL
same,CL/F,[8]; [15],198 mL/min
same,Cmax,[8]; [15],4.71 ± 1.79 ng/mL
same,Tmax,[8]; [15],22.8 min
same,Vd/F,[8]; [15],180 ± 44.3 L
same,AUC(0-inf),[8]; [16],78.6 ± 12.3 ng·h/mL
same,AUC(0-t),[8]; [16],75.6 ± 11.2 ng·h/mL
same,CL/F,[8]; [16],130 mL/min
same,Cmax,[8]; [16],15.6 ± 3.25 ng/mL
same,Tmax,[8]; [16],30 min
same,Vd/F,[8]; [16],464 ± 440 L
same,AUC(0-inf),[8]; [17],93.6 ± 13.6 ng·h/mL
same,AUC(0-t),[8]; [17],90.4 ± 13.2 ng·h/mL
same,CL/F,[8]; [17],218 mL/min
same,Cmax,[8]; [17],22.2 ± 5.53 ng/mL
same,Tmax,[8]; [17],30 min
same,Vd/F,[8]; [17],1190 ± 1570 L
same,half-life,[8]; [17],546 ± 126 min
same,partial AUC in the γ phase as contribution to total AUC∞,"[8]; single s.c. dose, 600 μg and 1200 μg, healthy male volunteers",< 15%
same,Tmax,[8]; [18],15 to 30 min
same,"t½,β (effective elimination half-life), mean",[8]; [18],420 to 660 min
same,"Vz/F, mean value","[8]; single s.c. dose, low doses (10 μg), healthy male volunteers",40 L
same,metabolic stability,[9],greater metabolic stability than octreotide
same,lower affinity for sst2 compared with octreotide,[10]; ratio versus octreotide,2.6 times
same,IC50,[10],1 ± 0.1 nM
Lanreotide [reference compound],IC50,[2],180 ± 20 nM
same,IC50,[3],230 ± 40 nM
same,IC50,[4],17 ± 5 nM
same,IC50,[7],14 ± 9 nM
same,IC50,[10],0.54 ± 0.08 nM
Octreotide [reference compound],IC50,[2],280 ± 80 nM
same,IC50,[3],> 1000 nM
same,IC50,[4],6.3 ± 1 nM
same,IC50,[7],7.1 ± 1.4 nM
same,IC50,[10],0.38 ± 0.08 nM

# From article PMC3346155 (Drug Design, Development and Therapy, 2012)
